Test results from ChEMBL document CHEMBL1156149, “Cyclic sulfones as novel P3-caps for hepatitis C virus NS3/4A (HCV NS3/4A) protease inhibitors: synthesis and evaluation of inhibitors with improved potency and pharmacokinetic profiles” (J Med Chem, 2010).

Legend:
[1] = Inhibition of HCV NS3/4A protease; design: species or system Hepacivirus hominis
Hepatitis C virus = test: Antiviral activity against Hepatitis C virus infected in human hepatoma cells assessed as inhibition of viral replication; assay type: functional, organism-based, Hepacivirus hominis
[2] = AUC (0 to 24 hrs) in monkey at 3 mg/kg, po; assay type: ADME, organism-based, Macaca mulatta; design: time < 24 hr, dose 3 mg/kg, route oral; settings: rhesus monkey, plasma
[3] = Ratio of plasma concentration in monkey at 3 mg/kg, po after 8 hrs to EC90 for Hepatitis C virus; assay type: ADME, organism-based; design: dose 3 mg/kg, route oral; settings: in vivo
[4] = Plasma concentration in monkey at 3 mg/kg, po after 8 hrs; assay type: ADME, organism-based, Macaca mulatta; design: dose 3 mg/kg, route oral; settings: rhesus monkey
[5] = AUC in rat at 10 mg/kg; assay type: ADME, organism-based; design: dose 10 mg/kg; settings: plasma
Procedure, shortened: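 Rats were given compound orally at 10 mg/kg in 0.4% methylcellulose in water. Blood was sampled periodically and pooled (rapid rat protocol). Plasma exposure was reported as AUC(0-6h) in μM h.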

[6] = AUC in monkey at 3 mg/kg; assay type: ADME, organism-based, Macaca mulatta; design: dose 3 mg/kg; settings: rhesus monkey, plasma
Procedure, shortened: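 Oral dosing of monkeys at 3 mpk, with compound suspended in 0.4% methylcellulose. Exposure was reported as plasma AUC(0-24h) in μM h. Plasma concentration at 8 h was also taken and expressed as a ratio to cellular EC90.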

[7] = Bioavailability in monkey at 3 mg/kg; assay type: ADME, organism-based, Macaca mulatta; settings: rhesus monkey, in vivo
[8] = AUC (0 to 6 hrs) in rat at 10 mg/kg, po; assay type: ADME, organism-based; design: time < 6 hr, dose 10 mg/kg, route oral; settings: plasma
Procedure, shortened: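 Rats dosed orally at 10 mg/kg in 0.4% methylcellulose in water, in a rapid rat protocol. Blood was withdrawn periodically and pooled, and plasma AUC was calculated over the stated interval.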

| Compound | Ki [1] | EC90 (Hepatitis C virus) | further results |
| --- | --- | --- | --- |
| C=CCNC(=O)C(=O)C(CCC)NC(=O)[C@@H]1[C@H]2[C@@H](CN1C(=O)[C@@H](NC(=O)NC1([C@H]3CCCS3(=O)=O)CCCCC1)C(C)(C)C)C2(C)C (mixture of isomers) | 6 nM | 35 nM | – |
| CC(C)(C)NC(=O)N[C@H](C(=O)N1C[C@H]2[C@@H]([C@H]1C(=O)NC(CC1CCC1)C(=O)C(N)=O)C2(C)C)C(C)(C)C (some centres undefined) [BOCEPREVIR] | 14 nM | – | AUC [5]: 1.52 µM·h; AUC [6]: 0.12 µM·h; AUC(0-t) at 24 h [2]: 0.12 µM·h; EC90 (Hepatitis C virus; read-out: EC90): 350 nM; bioavailability [7]: 4% |
| CCCC[C@H](NC(=O)[C@@H]1[C@H]2[C@@H](CN1C(=O)[C@@H](NC(=O)NC1([C@H]3CCCCS3(=O)=O)CCCCC1)C1(C)CCCCC1)C2(C)C)C(=O)C(=O)NC1CC1 | 8 nM | 100 nM | – |
| C=CCNC(=O)C(=O)[C@H](CCCC)NC(=O)[C@@H]1[C@H]2[C@@H](CN1C(=O)[C@@H](NC(=O)NC1([C@H]3CCCCS3(=O)=O)CCCCC1)C(C)(C)C)C2(C)C | 12 nM | 60 nM | – |
| CC1(NC(=O)N[C@H](C(=O)N2C[C@@H]3[C@H]([C@H]2C(=O)NC(CC2CCC2)C(=O)C(N)=O)C3(C)C)C(C)(C)C)CCCCC1 (some centres undefined) | 9 nM | – | EC90 (Hepatitis C virus; read-out: EC90): 200 nM |
| CCCC[C@H](NC(=O)[C@@H]1[C@H]2[C@@H](CN1C(=O)[C@@H](NC(=O)NC1([C@H]3CCCCS3(=O)=O)CCCCC1)C(C)(C)C)C2(C)C)C(=O)C(=O)NC1CC1 | 10 nM | 50 nM | – |
| CCC[C@H](NC(=O)[C@@H]1[C@H]2[C@@H](CN1C(=O)[C@@H](NC(=O)NC1([C@H]3CCCCS3(=O)=O)CCCCC1)C1(C)CCCCC1)C2(C)C)C(=O)C(=O)NC1CC1 | 7 nM | 50 nM | – |
| CC1(C)C2CN(C(=O)[C@@H](NC(=O)NC3([C@H]4CCCCS4(=O)=O)CCCCC3)C(C)(C)C)[C@H](C(=O)N[C@@H](CCC3CC3)C(=O)C(=O)NC3CC3)C21 (single isomer, unassigned) | 6 nM | 40 nM | – |
| CCCC[C@H](NC(=O)[C@@H]1C2C(CN1C(=O)[C@@H](NC(=O)NC1([C@H]3CCS3(=O)=O)CCCCC1)C(C)(C)C)C2(C)C)C(=O)C(=O)NC1CC1 (single isomer, unassigned) | 10 nM | 60 nM | – |
| CCCC[C@H](NC(=O)[C@@H]1C2C(CN1C(=O)[C@@H](NC(=O)NC1([C@@H]3CCCCS3(=O)=O)CCCCC1)C(C)(C)C)C2(C)C)C(=O)C(=O)NC1CC1 (single isomer, unassigned) | 11 nM | 60 nM | – |
| CCC[C@H](NC(=O)[C@@H]1[C@H]2[C@@H](CN1C(=O)[C@@H](NC(=O)NC1([C@H]3CCCCS3(=O)=O)CCCCC1)C(C)(C)C)C2(C)C)C(=O)C(=O)NC1CC1 | 12 nM | 40 nM | – |

Stronger by Ki [1], values ahead:

| Ki [1] | EC90 (Hepatitis C virus) | Compound | further results |
| --- | --- | --- | --- |
| 3 nM | 40 nM | CC1([C@H](NC(=O)NC2([C@H]3CCCS3(=O)=O)CCCCC2)C(=O)N2C[C@@H]3[C@H]([C@H]2C(=O)N[C@@H](CCC2CC2)C(=O)C(=O)NC2CC2)C3(C)C)CCCCC1 | AUC(0-t) at 24 h [2]: 3.5 µM·h; Ratio [3]: 8; concentration at 8 h [4]: 303 nM |
| 4 nM | 40 nM | CC(C)(C)[C@H](NC(=O)NC1([C@H]2CCCS2(=O)=O)CCCCC1)C(=O)N1C[C@@H]2[C@H]([C@H]1C(=O)N[C@@H](CCC1CC1)C(=O)C(=O)NC1CC1)C2(C)C | – |
| 3 nM | 20 nM | CCCC[C@H](NC(=O)[C@@H]1C2C(CN1C(=O)[C@@H](NC(=O)NC1([C@H]3CCCS3(=O)=O)CCCCC1)C1(C)CCCCC1)C2(C)C)C(=O)C(=O)NC1CC1 (single isomer, unassigned) | AUC(0-t) at 24 h [2]: 9 µM·h; Ratio [3]: 37; concentration at 8 h [4]: 742 nM |
| 4 nM | 40 nM | C=CCNC(=O)C(=O)[C@H](CCC1CC1)NC(=O)[C@@H]1[C@H]2[C@@H](CN1C(=O)[C@@H](NC(=O)NC1([C@H]3CCCCS3(=O)=O)CCCCC1)C(C)(C)C)C2(C)C | – |
| 4 nM | 35 nM | C=CCNC(=O)C(=O)[C@H](CCC1CC1)NC(=O)[C@@H]1C2C(CN1C(=O)[C@@H](NC(=O)NC1([C@H]3CCCS3(=O)=O)CCCCC1)C(C)(C)C)C2(C)C (single isomer, unassigned) | – |
| 5 nM | 120 nM | CCCC[C@H](NC(=O)[C@@H]1C2C(CN1C(=O)[C@@H](NC(=O)NC1([C@@H]3CCS3(=O)=O)CCCCC1)C(C)(C)C)C2(C)C)C(=O)C(=O)NC1CC1 (single isomer, unassigned) | – |
| 3 nM | 30 nM | C=CCNC(=O)C(=O)[C@H](CCC)NC(=O)[C@@H]1C2C(CN1C(=O)[C@@H](NC(=O)NC1([C@H]3CCCCS3(=O)=O)CCCCC1)C(C)(C)C)C2(C)C (single isomer, unassigned) | – |
| 4 nM | 20 nM | CCCC[C@H](NC(=O)[C@@H]1C2C(CN1C(=O)[C@@H](NC(=O)NC1([C@H]3CCCS3(=O)=O)CCCCC1)C(C)(C)C)C2(C)C)C(=O)C(=O)NC1CC1 (single isomer, unassigned) | AUC(0-t) at 6 h [8]: 0.9 µM·h; AUC(0-t) at 24 h [2]: 0.4 µM·h; Ratio [3]: 0.5; concentration at 8 h [4]: 10 nM |
| 2 nM | 20 nM | CCC[C@H](NC(=O)[C@@H]1C2C(CN1C(=O)[C@@H](NC(=O)NC1([C@H]3CCCS3(=O)=O)CCCCC1)C1(C)CCCCC1)C2(C)C)C(=O)C(=O)NC1CC1 (single isomer, unassigned) | AUC(0-t) at 24 h [2]: 20.8 µM·h; Ratio [3]: 47; concentration at 8 h [4]: 934 nM |
| 4 nM | 30 nM | CCCC[C@H](NC(=O)[C@@H]1C2C(CN1C(=O)[C@@H](NC(=O)NC1([C@@H]3CCCS3(=O)=O)CCCCC1)C(C)(C)C)C2(C)C)C(=O)C(=O)NC1CC1 (single isomer, unassigned) | – |
| 3 nM | 30 nM | C=CCNC(=O)C(=O)[C@H](CCCC)NC(=O)[C@@H]1C2C(CN1C(=O)[C@@H](NC(=O)NC1([C@H]3CCCS3(=O)=O)CCCCC1)C(C)(C)C)C2(C)C (single isomer, unassigned) | AUC(0-t) at 24 h [2]: 2.2 µM·h |
| 4 nM | 20 nM | CCC[C@H](NC(=O)[C@@H]1C2C(CN1C(=O)[C@@H](NC(=O)NC1([C@H]3CCCS3(=O)=O)CCCCC1)C(C)(C)C)C2(C)C)C(=O)C(=O)NC1CC1 (single isomer, unassigned) | – |
